Experimental data taken from ChEMBL document CHEMBL5257104, “Identification of a novel spirocyclic Nek2 inhibitor using high throughput virtual screening” (Bioorg Med Chem Lett, 2023).
Activity calls are given as the source filed them. No cut-off for these calls is given here.

Assays:
[1] = target: T1, Serine/threonine-protein kinase Nek2 (Homo sapiens, UniProt P51955); assay: Inhibition of human recombinant Nek2 in presence of 50 uM ATP by ADP-Glo kinase assay
T1 sequence (P51955 whole entry): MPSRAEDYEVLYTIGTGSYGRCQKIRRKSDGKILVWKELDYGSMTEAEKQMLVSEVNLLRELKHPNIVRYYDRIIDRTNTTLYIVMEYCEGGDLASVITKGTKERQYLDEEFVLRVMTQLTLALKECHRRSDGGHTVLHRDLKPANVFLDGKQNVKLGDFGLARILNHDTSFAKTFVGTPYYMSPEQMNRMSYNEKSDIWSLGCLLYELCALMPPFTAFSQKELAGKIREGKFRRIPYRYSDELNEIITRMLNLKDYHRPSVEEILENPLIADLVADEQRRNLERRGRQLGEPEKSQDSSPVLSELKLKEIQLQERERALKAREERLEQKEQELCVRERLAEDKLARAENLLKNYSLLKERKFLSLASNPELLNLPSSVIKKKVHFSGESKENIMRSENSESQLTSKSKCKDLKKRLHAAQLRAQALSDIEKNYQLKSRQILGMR
Method in brief: (§1)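 Kinase activity was measured at 50 μM ATP using recombinant enzyme. A concentration-response curve was generated for each kinase, and IC50 was obtained by fitting the data.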

[2] = target: T1, Serine/threonine-protein kinase Nek2; assay: Inhibition of human recombinant Nek2 in presence of 150 uM ATP by ADP-Glo kinase assay
Method in brief: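 Recombinant human Nek2 kinase activity assay run with ATP raised threefold, from the standard 50 μM to 150 μM. Inhibitor tested over a concentration series, and IC50 obtained by fitting the concentration-response curve.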

Aurora kinase A = target: T2, Aurora kinase A (Homo sapiens, UniProt O14965); assay: Inhibition of Aurora A (unknown origin); method in brief: as §1
T2 sequence (O14965 whole entry): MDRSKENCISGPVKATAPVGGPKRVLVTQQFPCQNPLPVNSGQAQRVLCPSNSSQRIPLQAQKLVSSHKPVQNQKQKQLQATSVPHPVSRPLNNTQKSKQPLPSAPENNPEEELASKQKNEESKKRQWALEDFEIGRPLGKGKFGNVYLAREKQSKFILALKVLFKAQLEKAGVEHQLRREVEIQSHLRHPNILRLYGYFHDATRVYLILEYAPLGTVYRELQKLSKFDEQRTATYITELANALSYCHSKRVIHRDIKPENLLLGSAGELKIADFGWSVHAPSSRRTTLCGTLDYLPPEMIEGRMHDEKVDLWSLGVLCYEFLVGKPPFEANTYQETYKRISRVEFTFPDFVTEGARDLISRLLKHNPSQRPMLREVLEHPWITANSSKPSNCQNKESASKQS

[3] = target: Cyclin-dependent kinase 1 (Homo sapiens, UniProt P06493); assay: Inhibition of CDK1 (unknown origin); method in brief: as §1
[4] = target: Serine/threonine-protein kinase Nek7 (Homo sapiens, UniProt Q8TDX7); assay: Inhibition of Nek7 (unknown origin); method in brief: as §1
[5] = target: Serine/threonine-protein kinase PLK1 (Homo sapiens, UniProt P53350); assay: Inhibition of Plk1 (unknown origin); method in brief: as §1
A549 [6] = assay: Inhibition of Akt phosphorylation at S473 residue in human A549 cells by Western blotting analysis; format: cell-based; details: dose 5-20 µM
Method in brief: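 A549 cells were treated for 24 h across several concentrations. Ser-473 phospho-Akt was detected by Western blot with GAPDH as the loading control. DMSO served as vehicle control and a reference Nek2 inhibitor as positive control.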

A549 [7] = assay: Cytotoxicity against human A549 cells assessed as inhibition of cell growth by MTT assay; format: functional, cell-based
Method in brief: (§2)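 Cell viability read by MTT assay across a range of concentrations. EC50 taken from the dose-response curve. See Supporting Information, Section III, for details not given here.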

MDA-MB-231 = assay: Cytotoxicity against human MDA-MB-231 cells assessed as inhibition of cell growth by MTT assay; format: functional, cell-based; method in brief: as §2
A549 [8] = assay: Antimigratory activity against human A549 cells at 50 to 100 uM by wound healing assay; format: functional, cell-based; details: dose 50-100 µM
Method in brief: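 A549 monolayers were scratched and treated. Migration was judged by imaging wound boundaries at the initial scratch (t = 0) and at 24 hr post-treatment, compared with vehicle control.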

Sequence of Cyclin-dependent kinase 1 (P06493 whole entry): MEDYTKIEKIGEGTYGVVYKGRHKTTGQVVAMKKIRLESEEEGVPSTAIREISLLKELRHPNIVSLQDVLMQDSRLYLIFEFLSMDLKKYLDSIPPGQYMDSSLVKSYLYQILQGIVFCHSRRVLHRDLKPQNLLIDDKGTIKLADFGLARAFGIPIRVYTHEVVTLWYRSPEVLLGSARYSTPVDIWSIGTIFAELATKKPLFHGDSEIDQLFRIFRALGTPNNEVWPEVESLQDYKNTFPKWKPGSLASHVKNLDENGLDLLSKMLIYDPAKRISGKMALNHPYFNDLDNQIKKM
Sequence of Serine/threonine-protein kinase PLK1 (P53350 whole entry): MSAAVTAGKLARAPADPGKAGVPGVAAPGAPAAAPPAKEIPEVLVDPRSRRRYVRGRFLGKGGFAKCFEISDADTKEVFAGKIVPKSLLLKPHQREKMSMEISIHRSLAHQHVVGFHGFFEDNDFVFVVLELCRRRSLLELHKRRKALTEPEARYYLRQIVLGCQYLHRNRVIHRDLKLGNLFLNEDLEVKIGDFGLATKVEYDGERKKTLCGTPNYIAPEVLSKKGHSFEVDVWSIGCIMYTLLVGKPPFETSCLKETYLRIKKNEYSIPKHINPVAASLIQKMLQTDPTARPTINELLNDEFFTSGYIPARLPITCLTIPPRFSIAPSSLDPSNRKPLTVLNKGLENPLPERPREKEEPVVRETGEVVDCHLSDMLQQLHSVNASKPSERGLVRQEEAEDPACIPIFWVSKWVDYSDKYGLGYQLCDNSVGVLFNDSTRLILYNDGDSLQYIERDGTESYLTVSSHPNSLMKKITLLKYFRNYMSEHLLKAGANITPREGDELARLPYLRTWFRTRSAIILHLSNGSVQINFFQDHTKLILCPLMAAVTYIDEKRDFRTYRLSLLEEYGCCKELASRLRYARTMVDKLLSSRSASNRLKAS
Sequence of Serine/threonine-protein kinase Nek7 (Q8TDX7 whole entry): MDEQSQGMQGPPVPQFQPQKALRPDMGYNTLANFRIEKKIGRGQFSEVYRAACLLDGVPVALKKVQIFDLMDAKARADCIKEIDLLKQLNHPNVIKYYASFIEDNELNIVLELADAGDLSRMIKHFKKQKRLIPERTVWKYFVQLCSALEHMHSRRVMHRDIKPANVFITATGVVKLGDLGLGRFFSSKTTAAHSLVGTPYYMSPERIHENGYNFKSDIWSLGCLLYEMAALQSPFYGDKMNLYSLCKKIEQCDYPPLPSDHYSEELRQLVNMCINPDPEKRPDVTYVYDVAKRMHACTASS

Row | Compound | IC50 [1] [µM] | also measured
1 | CCOC(=O)c1ccc(S(=O)(=O)N2CCC3(CC2)N=C(c2ccc(Br)cc2)C(=O)N3)cc1 | 14.6 | 
2 | O=C1NC2(CCN(S(=O)(=O)c3ccccc3)CC2)N=C1c1ccc(Br)cc1 | 9.3 | 
3 | CS(=O)(=O)N1CCC2(CC1)NCC(=O)N2 | 32.1 | 
4 | Cc1cc(C)c(S(=O)(=O)N2CCC3(CC2)N=C(c2ccc(Br)cc2)C(=O)N3)c(C)c1 | 9.8 | 
5 | CC(C)(C)c1ccc(C2=NC3(CCN(S(C)(=O)=O)CC3)NC2=O)cc1 | 8.7 | 
6 | CN1CCC2(CC1)NCC(=O)N2 | 58.1 | 
7 | Cc1ccc(S(=O)(=O)N2CCC3(CC2)N=C(c2ccc(Br)cc2)C(=O)N3)cc1C | 12.3 | 
8 | O=C1NC2(CCN(C(=O)c3ccccc3)CC2)N=C1c1ccc(Br)cc1 | 9.2 | 
9 | O=C1CNC2(CCNCC2)N1 | 32.5 | 

Stronger by IC50 [1], values ahead:

Row | IC50 [1] [µM] | Compound | also measured
10 | 3.2 | Cc1ccc(C2=NC3(CCN(S(C)(=O)=O)CC3)NC2=O)cc1C | 
11 | 6 | O=C1NC2(CCN(S(=O)(=O)c3ccccc3)CC2)N=C1c1ccc(Cl)cc1 | 
12 | 5 | CC(C)(C)c1ccc(S(=O)(=O)N2CCC3(CC2)N=C(c2ccc(Br)cc2)C(=O)N3)cc1 | 
13 | 2.4 | CS(=O)(=O)N1CCC2(CC1)N=C(c1ccc(Br)cc1)C(=O)N2 | IC50 [2]: 17.1 µM; IC50 (Aurora kinase A): 21.3 µM; IC50 [3]: 29.3 µM; IC50 [4]: 28.8 µM; IC50 [5]: 20.4 µM; inhibition (A549 [6]): Dose-Dependent Effect; IC50 (A549 [7]): 22.7 µM; IC50 (MDA-MB-231): 18.1 µM; Activity (A549 [8]): Active
14 | 4.9 | Cc1ccc(C2=NC3(CCN(S(C)(=O)=O)CC3)NC2=O)cc1 | 
15 | 4.5 | O=C1NC2(CCN(S(=O)(=O)c3ccccc3)CC2)N=C1c1ccc(F)cc1 | 
16 | 6.8 | O=C1NC2(CCN(S(=O)(=O)Cc3ccccc3)CC2)N=C1c1ccc(Br)cc1 | 
17 | 8.1 | O=C1NC2(CCN(S(=O)(=O)c3ccccc3)CC2)N=C1c1ccccc1 | 
18 | 5.6 | O=C1NC2(CCN(S(=O)(=O)c3cccs3)CC2)N=C1c1ccc(Br)cc1 | 
